ChEMBL document CHEMBL1155459, “On-bead screening of a combinatorial fumaric acid derived peptide library yields antiplasmodial cysteine protease inhibitors with unusual peptide sequences” (J Med Chem, 2009)
Calls of active or inactive are those of the source. No cut-off for these calls is given here. Square brackets hold non-standard residues; d marks the D form. Peptide text beside a SMILES is read from it. * marks the point of attachment. Fumaroyl(GlyGlyPheOH) = O=C(/C=C/C(=O)*)NCC(=O)NCC(=O)N[C@@H](Cc1ccccc1)C(=O)O; Chg = N[C@H](C(=O)O)C1CCCCC1; Dap = NC[C@H](N)C(=O)O

Key:
[1] = Inhibition of Plasmodium falciparum falcipain-2 after 12 hrs by fluorescence spectroscopy-based on-bead assay; parameters: concentration or dose not given beside the values; conditions: concentration not given here
Outline: (§1)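 Library members on resin (PEGA, theoretical loading 0.40 mmol/g; added as DMSO suspension, 0.64 mM final inhibitor) preincubated with enzyme 12 h, then Cbz-Phe-Arg-AMC 40 μM added; AMC release followed by fluorescence (ex 380/em 460 nm). Kinetics compared with inhibitor-free amino-PEGA resin.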

Plasmodium falciparum [2] = test: Inhibition of Plasmodium falciparum recombinant falcipain-2 expressed in Escherichia coli at 100 uM after 20 min by spectrofluorometry
Outline: (§2)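 Single-point screen at 100 μM inhibitor (final). Recombinant enzyme in 50 mM acetate pH 5.5, 5 mM EDTA, 200 mM NaCl, 5 mM DTT, 10% DMSO final; Cbz-Phe-Arg-AMC 40 μM (or Cbz-Leu-Arg-AMC 25 μM) hydrolysis followed by fluorescence (ex 380/em 460 nm). % inhibition = 100(1 − vi/vc) from progress-curve slopes vs DMSO control; at least two independent assays.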

[3] = Inhibition of Plasmodium falciparum recombinant falcipain-2 expressed in Escherichia coli after 20 min using Cbz-Phe-Arg-AMC as substrate by spectrofluorometry; conditions: in the assay text read “over 5-10 min” for “after 20 min”
Outline: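 Continuous assay without preincubation. Recombinant falcipain-2 in 50 mM acetate pH 5.5, 5 mM EDTA, 200 mM NaCl, 5 mM DTT, 10% DMSO final; Cbz-Phe-Arg-AMC (40 μM, Km 21.5 μM) or Cbz-Leu-Arg-AMC (25 μM, Km 8.4 μM). Fluorescence monitored 5-10 min at 0.1-80 μM inhibitor. Ki from Dixon plot, corrected to zero substrate; at least two independent assays.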

Plasmodium falciparum [4] = test: Antiplasmodial activity against Plasmodium falciparum FCBR by fluorometric method; format: functional, organism-based, FCBR/Columbia
[5] = biological target: Rhodesain (Trypanosoma brucei rhodesiense) (UniProt Q95PM0); test: Inhibition of Trypanosoma brucei rhodesiense rhodesain after 12 hrs by fluorescence spectroscopy-based on-bead assay; parameters: concentration or dose not given beside the values; conditions: concentration not given here; outline: as §1
Chain of Rhodesain (Trypanosoma brucei rhodesiense) (Q95PM0 1-450): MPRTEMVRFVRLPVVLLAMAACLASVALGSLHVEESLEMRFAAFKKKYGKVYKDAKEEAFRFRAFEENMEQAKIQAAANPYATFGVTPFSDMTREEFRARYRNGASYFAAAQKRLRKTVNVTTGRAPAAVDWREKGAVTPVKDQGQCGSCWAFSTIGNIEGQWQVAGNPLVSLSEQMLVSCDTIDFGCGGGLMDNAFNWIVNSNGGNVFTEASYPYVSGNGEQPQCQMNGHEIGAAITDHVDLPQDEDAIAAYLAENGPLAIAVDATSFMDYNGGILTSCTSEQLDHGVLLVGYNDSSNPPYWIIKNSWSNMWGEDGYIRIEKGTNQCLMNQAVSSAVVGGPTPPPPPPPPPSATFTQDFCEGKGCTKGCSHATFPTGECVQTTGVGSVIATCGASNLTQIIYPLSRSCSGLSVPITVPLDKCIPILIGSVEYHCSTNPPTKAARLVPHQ

[6] = biological target: Rhodesain (Trypanosoma brucei rhodesiense) (UniProt Q95PM0); test: Inhibition of Trypanosoma brucei rhodesiense recombinant rhodesain at 100 uM; outline: as §2
Rhodesain = Rhodesain (Trypanosoma brucei rhodesiense, UniProt Q95PM0); test: Inhibition of Trypanosoma brucei rhodesiense recombinant rhodesain
Chain of Rhodesain (Q95PM0 whole entry): as the sequence (Q95PM0 1-450) above

[7] = tested on: Trypanosoma brucei brucei; test: Antitrypanosomal activity against Trypanosoma brucei brucei; format: functional, organism-based
Cathepsin B [8] = biological target: T1, Cathepsin B (Homo sapiens, UniProt P07858); test: Inhibition of human liver cathepsin B at 100 uM
Cathepsin B [9] = biological target: T1, Cathepsin B; test: Inhibition of human liver cathepsin B
Outline: (§3)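 Cathepsin L (bovine spleen) or B (human liver) hydrolysis of Cbz-Phe-Arg-AMC (40 μM) followed by fluorescence for 5-10 min without preincubation at 0.1-80 μM inhibitor, 10% DMSO final.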

Procathepsin L = Procathepsin L (Bos taurus, UniProt P25975); test: Inhibition of bovine spleen cathepsin L; outline: as §3
Chain of Procathepsin L (P25975 whole entry): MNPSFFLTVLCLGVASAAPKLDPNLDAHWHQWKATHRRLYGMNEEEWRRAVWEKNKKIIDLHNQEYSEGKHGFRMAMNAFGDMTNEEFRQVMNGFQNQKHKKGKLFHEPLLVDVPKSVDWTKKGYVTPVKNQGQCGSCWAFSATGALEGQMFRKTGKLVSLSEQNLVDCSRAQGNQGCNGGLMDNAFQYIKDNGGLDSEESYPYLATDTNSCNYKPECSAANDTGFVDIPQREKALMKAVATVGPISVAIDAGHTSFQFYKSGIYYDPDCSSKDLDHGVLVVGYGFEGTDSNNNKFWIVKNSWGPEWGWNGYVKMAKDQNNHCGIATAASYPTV

Cathepsin B [10] = biological target: T1, Cathepsin B; test: Inhibition of human liver cathepsin B at 200 uM measured before dialysis
Outline: (§4)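 Human liver cathepsin B activity measured with 200 μM inhibitor before and after 3 h of continuous dialysis against assay buffer, to test reversibility.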

Cathepsin B [11] = biological target: T1, Cathepsin B; test: Inhibition of human liver cathepsin B at 200 uM measured after dialysis; outline: as §4
[12] = biological target: Rhodesain (Trypanosoma brucei rhodesiense) (UniProt Q95PM0); test: Inhibition of Trypanosoma brucei rhodesiense recombinant rhodesain at 200 uM
[13] = Inhibition of Plasmodium falciparum falcipain-2 by fluorescence enzyme assay
[14] = Inhibition of Plasmodium falciparum recombinant falcipain-2 expressed in Escherichia coli […] using Cbz-Leu-Arg-AMC as substrate by spectrofluorometry
[15] = Plasmodium falciparum, FCBR/Columbia, read-out: IC50

inhibition [12] [%]	Compound	inhibition [1] [%]	inhibition (Plasmodium falciparum [2]) [%]	Ki [3] [µM]	IC50 (Plasmodium falciparum [4]; [15]) [µM]	inhibition [5] [%]	inhibition [6] [%]	Ki (Rhodesain) [µM]	IC50 [7]	inhibition (Cathepsin B [8])	Ki (Cathepsin B [9]) [µM]	Ki (Procathepsin L) [µM]	inhibition (Cathepsin B [10]) [%]	inhibition (Cathepsin B [11]) [%]	IC50 (Plasmodium falciparum [4])	Ki [13] [µM]	Ki [14] [µM]
–	CC(C)[C@H](NC(=O)[C@@H](NC(=O)[C@@H](NC(=O)[C@H](CC(N)=O)NC(=O)/C=C/C(=O)NCC(=O)NCC(=O)N[C@@H](Cc1ccccc1)C(=O)O)C1CCCCC1)C(C)C)C(N)=O (HELM PEPTIDE1{[O=C(/C=C/C(=O)[*:2])NCC(=O)NCC(=O)N[C@@H](Cc1ccccc1)C(=O)O].N.[O=C([C@@H](N[*:1])C1CCCCC1)[*:2]].V.V.[am]}$$$$V2.0)	61	90	5.2	32	46	96	0.08	Not Active	100%	1.4	37.5	74	73	–	–	–
–	CC(C)[C@H](NC(=O)[C@@H](NC(=O)[C@@H](NC(=O)[C@H](CCC(N)=O)NC(=O)/C=C/C(=O)NCC(=O)NCC(=O)N[C@@H](Cc1ccccc1)C(=O)O)C1CCCCC1)C(C)C)C(N)=O (HELM PEPTIDE1{[O=C(/C=C/C(=O)[*:2])NCC(=O)NCC(=O)N[C@@H](Cc1ccccc1)C(=O)O].Q.[O=C([C@@H](N[*:1])C1CCCCC1)[*:2]].V.V.[am]}$$$$V2.0)	51	83	1.5	27	53	99	0.08	Not Active	81%	–	–	–	–	–	–	–
–	CC(C)C[C@H](NC(=O)[C@H](Cc1ccccc1)NC(=O)/C=C/C(=O)NCC(=O)NCC(=O)N[C@@H](Cc1ccccc1)C(=O)O)C(=O)N[C@@H](CC(C)C)C(=O)N[C@H](C(N)=O)C(C)C (HELM PEPTIDE1{[O=C(/C=C/C(=O)[*:2])NCC(=O)NCC(=O)N[C@@H](Cc1ccccc1)C(=O)O].F.L.L.V.[am]}$$$$V2.0)	69	100	0.8	–	69	68	0.2	–	73%	22.9	34.8	–	–	Not Active	–	–
28	N=C(N)c1ccc(OCCCCCOc2ccc(C(=N)N)cc2)cc1	–	–	–	–	–	–	–	–	–	–	–	–	–	–	–	–
–	CC(C)[C@H](NC(=O)[C@H](C)NC(=O)[C@@H](NC(=O)[C@H](CC(N)=O)NC(=O)/C=C/C(=O)NCC(=O)NCC(=O)N[C@@H](Cc1ccccc1)C(=O)O)C1CCCCC1)C(N)=O (HELM PEPTIDE1{[O=C(/C=C/C(=O)[*:2])NCC(=O)NCC(=O)N[C@@H](Cc1ccccc1)C(=O)O].N.[O=C([C@@H](N[*:1])C1CCCCC1)[*:2]].A.V.[am]}$$$$V2.0)	73	79	12.2	75	26	98	0.4	–	78%	22.2	–	–	–	–	–	–
–	CC(C)C[C@H](NC(=O)[C@H]1O[C@@H]1C(=O)O)C(=O)NCCCCN=C(N)N [E-64]	–	–	–	–	–	–	–	–	–	–	–	–	–	–	0.29	–
–	CC(C)C[C@H](NC(=O)[C@H](C)NC(=O)/C=C/C(=O)N[C@@H](C)C(=O)NCC(=O)N[C@@H](Cc1ccccc1)C(=O)O)C(=O)N[C@@H](CC(C)C)C(=O)N[C@H](C(N)=O)C(C)C (HELM PEPTIDE1{[C[C@H](NC(=O)/C=C/C(=O)[*:2])C(=O)NCC(=O)N[C@@H](Cc1ccccc1)C(=O)O].A.L.L.V.[am]}$$$$V2.0)	58	86	–	–	67	96	1.3	–	45%	–	33.6	–	–	–	–	9.5
–	CC(=O)NC[C@H](NC(=O)/C=C/C(=O)NCC(=O)NCC(=O)N[C@@H](Cc1ccccc1)C(=O)O)C(=O)N[C@H](C(=O)N[C@@H](C)C(=O)N[C@H](C(N)=O)C(C)C)C1CCCCC1 ({Fumaroyl(GlyGlyPheOH)}-[Dap](Ac)[Chg]AV-NH2)	23	83	7	22	25	95	0.3	Not Active	83%	12.4	–	–	–	–	–	–
–	CC(=O)NC[C@H](NC(=O)/C=C/C(=O)NCC(=O)NCC(=O)N[C@@H](Cc1ccccc1)C(=O)O)C(=O)N[C@@H](CC(C)C)C(=O)N[C@@H](CC(C)C)C(=O)N[C@H](C(N)=O)C(C)C (HELM PEPTIDE1{[O=C(/C=C/C(=O)[*:2])NCC(=O)NCC(=O)N[C@@H](Cc1ccccc1)C(=O)O].[O=C([C@H](CN[*:3])N[*:1])[*:2]].L.L.V.[am]}|PEPTIDE2{[ac]}$PEPTIDE1,PEPTIDE2,2:R3-1:R2$$$V2.0)	54	79	–	–	60	87	1.8	–	inactive	–	40	–	–	–	–	11.8
